Assay results from ChEMBL document CHEMBL4689842, “EUbOPEN Chemogenomics Library wave 1” (2021).
Values joined by “and” are separate entries in the source; they are usually repeats but may differ in a detail not shown here. Equal entries are not always repeated.

Key:
Format in all cases: toxicity, cell-based
Fibroblast = assay: Multiplex assay against human fibroblast; settings: 10 µM, compound concentration 10 uM
Procedure, shortened: (§1)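 Tubulin, mitochondrial-mass and membrane-permeability phenotypes are per cents of healthy-nucleus cells. Cells were gated by CellPathfinder machine learning into Hoechst high-intensity objects or normal cells, normal cells into healthy, pyknosed or fragmented nuclei, and pyknosed cells into mitotic or apoptotic. Before that, live cells stained at seeding with Hoechst33342, BioTracker Green Microtubule Cytoskeleton Dye, MitoTracker Red and Annexin V Alexa Fluor 680 were imaged on a CQ1 microscope at 37°C and 5% CO2 after compound addition.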

U2OS = assay: Incucyte cell viability with U2OS; settings: human, 10 µM, compound concentration 10 uM; also: filed as whole numbers so only -1 and 0 and 1 occur
HEK-293T = assay: Multiplex assay against HEK293T; settings: human, 10 µM, compound concentration 10 uM; procedure, shortened: as §1;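 as to Population Tubulin-Different-Phenotype (%): share of the cells with healthy nuclei that show this phenotype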

SMILES: C1=N/C2=N/c3ccc(OCCN4CCCC4)c(c3)COC/C=C\COCc3cccc(c3)C(=C1)N2
- Population Apoptotic (%) (Fibroblast; 12 h, replicate 1): 82% and 50% and 69%
- Population Fragmented Nuclei (%) (Fibroblast; 12 h, replicate 1): 23% and 19% and 32%
- Population Hoechst High Intensity Objects (%) (Fibroblast; 12 h, replicate 1): 13% and 8% and 12%
- Population Membrane Permeable-Phenotype (%) (Fibroblast; 12 h, replicate 1): 0% and 2% and 3%
- Population Mitotic Cells (%) (Fibroblast; 12 h, replicate 1): 17% and 49% and 30%
- Population Normal (%) (Fibroblast; 12 h, replicate 1): 86% and 91% and 87%
- Population Apoptotic (%) (Fibroblast; 12 h, replicate 2): 68% and 44% and 90%
- Population Fragmented Nuclei (%) (Fibroblast; 12 h, replicate 2): 66% and 46% and 29%
- Population Normal (%) (Fibroblast; 12 h, replicate 2): 60% and 68% and 89%
- Population Pyknosed Nuclei (%) (Fibroblast; 12 h, replicate 2): 24% and 18% and 53%
- Total Cell Count (Fibroblast; 12 h, replicate 2): 108 and 72 and 71
- Population Apoptotic (%) (Fibroblast; 24 h, replicate 1): 82% and 61% and 58%
- Population Fragmented Nuclei (%) (Fibroblast; 24 h, replicate 1): 35% and 32% and 34%
- Population Hoechst High Intensity Objects (%) (Fibroblast; 24 h, replicate 1): 15% and 6% and 13%
- Population Mitotic Cells (%) (Fibroblast; 24 h, replicate 1): 17% and 38% and 41%
- Population Normal (%) (Fibroblast; 24 h, replicate 1): 84% and 93% and 86%
- Population Tubulin-Different-Phenotype (%) (Fibroblast; 24 h, replicate 1): 54% and 82%
- Population Apoptotic (%) (Fibroblast; 24 h, replicate 2): 92% and 57% and 96%
- Population Hoechst High Intensity Objects (%) (Fibroblast; 24 h, replicate 2): 37% and 28% and 32%
- Population Normal (%) (Fibroblast; 24 h, replicate 2): 62% and 71% and 67%
- Total Cell Count (Fibroblast; 24 h, replicate 2): 98 and 77 and 69
- Population Apoptotic (%) (Fibroblast; 48 h, replicate 1): 87%
- Population Fragmented Nuclei (%) (Fibroblast; 48 h, replicate 1): 50%
- Population Healthy Nuclei (%) (Fibroblast; 48 h, replicate 1): 24%
- Population Hoechst High Intensity Objects (%) (Fibroblast; 48 h, replicate 1): 20%
- Population Membrane Permeable-Phenotype (%) (Fibroblast; 48 h, replicate 1): 25%
- Population Mitochondria Different-Phenotype (%) (Fibroblast; 48 h, replicate 1): 31%
- Population Mitotic Cells (%) (Fibroblast; 48 h, replicate 1): 12%
- Population Normal (%) (Fibroblast; 48 h, replicate 1): 79%
- Population Pyknosed Nuclei (%) (Fibroblast; 48 h, replicate 1): 24%
- Population Tubulin-Different-Phenotype (%) (Fibroblast; 48 h, replicate 1): 50%
- Total Cell Count (Fibroblast; 48 h, replicate 1): 82
- Population Apoptotic (%) (Fibroblast; 48 h, replicate 2): 94%
- Population Fragmented Nuclei (%) (Fibroblast; 48 h, replicate 2): 68%
- Population Healthy Nuclei (%) (Fibroblast; 48 h, replicate 2): 5%
- Population Hoechst High Intensity Objects (%) (Fibroblast; 48 h, replicate 2): 14%
- Population Membrane Permeable-Phenotype (%) (Fibroblast; 48 h, replicate 2): 0%
- Population Mitochondria Different-Phenotype (%) (Fibroblast; 48 h, replicate 2): 100%
- Population Mitotic Cells (%) (Fibroblast; 48 h, replicate 2): 5%
- Population Normal (%) (Fibroblast; 48 h, replicate 2): 85%
- Population Pyknosed Nuclei (%) (Fibroblast; 48 h, replicate 2): 25%
- Population Tubulin-Different-Phenotype (%) (Fibroblast; 48 h, replicate 2): 75%
- Total Cell Count (Fibroblast; 48 h, replicate 2): 78
- Growth Rate (U2OS; 0 h, replicate number 1, timepoint 0 hours): 0
- Growth Rate (U2OS; 6 h, replicate number 1, timepoint 6 hours): 0
- Growth Rate (U2OS; 12 h, replicate number 1, timepoint 12 hours): 0
- Growth Rate (U2OS; 18 h, replicate number 1, timepoint 18 hours): 0
- Growth Rate (U2OS; 24 h, replicate number 1, timepoint 24 hours): 0
- Population Fragmented Nuclei (%) (HEK-293T; 12 h, replicate 1): 34% and 21% and 25%
- Population Hoechst High Intensity Objects (%) (HEK-293T; 12 h, replicate 1): 26% and 14% and 21%
- Population Membrane Permeable-Phenotype (%) (HEK-293T; 12 h, replicate 1): 14% and 13% and 0%
- Population Normal (%) (HEK-293T; 12 h, replicate 1): 73% and 85% and 78%
- Population Pyknosed Nuclei (%) (HEK-293T; 12 h, replicate 1): 52% and 47% and 73%
- Total Cell Count (HEK-293T; 12 h, replicate 1): 695 and 596 and 237
- Population Membrane Permeable-Phenotype (%) (HEK-293T; 12 h, replicate 2): 4% and 5%
- Population Mitochondria Different-Phenotype (%) (HEK-293T; 12 h, replicate 2): 89% and 81% and 50%
- Population Normal (%) (HEK-293T; 12 h, replicate 2): 77% and 79% and 94%
- Population Pyknosed Nuclei (%) (HEK-293T; 12 h, replicate 2): 54% and 88% and 38%
- Population Tubulin-Different-Phenotype (%) (HEK-293T; 12 h, replicate 2): 82% and 72% and 94%
- Population Apoptotic (%) (HEK-293T; 24 h, replicate 1): 87% and 58% and 29%
- Population Fragmented Nuclei (%) (HEK-293T; 24 h, replicate 1): 30% and 38% and 21%
- Population Hoechst High Intensity Objects (%) (HEK-293T; 24 h, replicate 1): 20% and 21% and 14%
- Population Membrane Permeable-Phenotype (%) (HEK-293T; 24 h, replicate 1): 0% and 19% and 7%
- Population Normal (%) (HEK-293T; 24 h, replicate 1): 79% and 78% and 85%
- Population Pyknosed Nuclei (%) (HEK-293T; 24 h, replicate 1): 69% and 45% and 44%
- Total Cell Count (HEK-293T; 24 h, replicate 1): 253 and 698 and 607
- Population Hoechst High Intensity Objects (%) (HEK-293T; 24 h, replicate 2): 19% and 13% and 7%
- Population Mitochondria Different-Phenotype (%) (HEK-293T; 24 h, replicate 2): 69% and 78% and 54%
- Population Normal (%) (HEK-293T; 24 h, replicate 2): 80% and 86% and 92%
- Population Pyknosed Nuclei (%) (HEK-293T; 24 h, replicate 2): 79% and 55% and 35%
- Population Tubulin-Different-Phenotype (%) (HEK-293T; 24 h, replicate 2): 100% and 87% and 94%
- Population Apoptotic (%) (HEK-293T; 48 h, replicate 1): 87%
- Population Fragmented Nuclei (%) (HEK-293T; 48 h, replicate 1): 37%
- Population Healthy Nuclei (%) (HEK-293T; 48 h, replicate 1): 0%
